# Screening results: PubChem BioAssay, SRMLSC
# Only a selection was taken, and hits are over-represented in it overall.
# PTEN del growth – suppresses growth of cells with PTEN deletion. HCT116 PTEN-null viability, CellTiter-Glo, 60 h; stronger effect = lower value. viability, % at 10 µM. hit rate 1.2% among 140,000;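 active = viability at or below a set limit, 4 SD under the median of all tested compounds, cut at about 3.7% in these data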;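 note: PTEN knockout HCT116 line with beta catenin targeted HCT116 as companion control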
# HCT116 bCat-KO – beta-catenin-lacking colon tumor cell growth suppression; HCT116 beta-catenin knockout viability, CellTiter-Glo, 60 h; stronger effect = lower value; viability, % at 10 µM; hit rate 1.5% among 140,000;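 active = viability at or under a set limit, the compound median less 4 SD, cut at about 6% in these data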;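 note: 0% = Hyamine 1622 control at 20 µM and 100% = untreated cell control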
# HUVEC inhibit – blocks proliferation of human endothelial cells. AID 648. viability, % at 10 µM (by protocol). hit rate 1.1% among 86,000. HUVEC proliferation, CellTiter-Glo luminescence, 72 h; stronger effect = lower value;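 active = viability at or below 30%; inactive = viability above 30%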;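 note: 100% = median luminescence of DMSO-only cell control wells on each plate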
# H69AR growth 86K – blocks growth of human H69AR lung tumor cells; AID 598; hit rate 6% among 85,000; viability, % at 10 µM; H69AR lung tumor viability, ATP luminescence, 72 h; stronger effect = lower value;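 active = viability at or below 40%; inactive = viability above 40%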;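 note: multidrug resistant small cell line overexpressing MRP-1 efflux transporter; 100% = mean luminescence of untreated control wells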
# Fibroblast inh – blocks proliferation of human lung fibroblasts; AID 719; hit rate 1.1% among 85,000; LL 47 human lung fibroblast viability, ATP luminescence; stronger effect = lower value; viability, % at 10 µM;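 active = viability at or below 50% in the single dose screen; inactive = viability above 50%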;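 note: compound exposure lasted 72 h before the ATP readout; 100% = median luminescence of untreated cell-only wells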
#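 Material: human lung fibroblast line LL 47, low passage; Evaluation: viability percentage against median untreated-cell control; Buffer or medium: 15% FBS in IMEM; Incubation: 72 h compound exposure at 37 °C after overnight plating; Dosing: 0.1% DMSO in all compound wells; Measured by: CellTiter-Glo luminescence.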
# Active calls of the source: *; / = no result given.
SMILES,PTEN del growth,HCT116 bCat-KO,HUVEC inhibit,H69AR growth 86K,Fibroblast inh
O=C(COC(=O)c1ccc([N+](=O)[O-])s1)Nc1ncc(C(F)(F)F)cc1Cl,81,80,/,/,/
Clc1ncnc2c1oc1ccccc12,9,4.1*,/,/,/
Cc1cc(NC(=O)CSc2nc3c(c(=O)n2CCc2ccccc2)SC(C)C3)no1 (configuration not stated),95,90,84,73,75
CCOC(=O)c1cc(NC(=O)CSCCO)ccc1Cl,91,88,105,15*,97
CCC(=O)N1c2ccc(S(=O)(=O)CCC(=O)N3CCn4c3nc3ccccc34)cc2CC1C (configuration not stated),81,67,88,1.9*,44*
COc1ccc(N=C2C(=Nc3ccc(OC)cc3)N(c3ccc(OC)cc3)C(=S)N2c2ccccc2)cc1,98,94,/,/,/
COc1ccc(N(C(=O)Cc2cccs2)C(C(=O)NC2CCCCC2)c2cccn2C)cc1OC (configuration not stated),81,94,92,76,95
O=C(C1CCCN(CCCc2ccccc2)C1)N1CCCCC1 (configuration not stated),86,78,/,/,/
COc1cc2[nH]c(=O)n(CCC(=O)N3CCN(c4cc(Cl)ccc4C)CC3)c(=O)c2cc1OC,1.9*,2.1*,2.0*,0.5*,3.0*
NC(=O)CC[C@@H]1NC(=O)[C@@H]2CCCN2C(=O)c2cc([N+](=O)[O-])cc(I)c2NCCC[C@@H](C(N)=O)NC1=O,105,95,/,/,/
COC(=O)CCCC(=O)Nc1c(F)c(F)c(F)c(F)c1F,102,94,100,84,106
CCOC(=O)c1cccc(Nc2ncnc3ccc(C)cc23)c1,46,43,84,22*,90
CCCCn1c(SCc2ccc(Cl)cc2)nc2c1c(=O)[nH]c(=O)n2C,79,91,59,27*,90
Cc1ccc(OCC(=O)N2CCN(c3nnc(-c4ccccc4)c4ccccc34)CC2)cc1,44,43,86,85,107
COc1nnc(-c2ccc(N3CCCCC3)c(NC(=O)C3CCCCC3)c2)c2ccccc12,12,11,66,8.7*,98
O=C(CNC(=O)c1cccc(F)c1)N/N=C/c1cccc([N+](=O)[O-])c1,95,96,/,/,/
Cc1ccc(CNC(=O)CSc2nc(N3CCCCC3)nc(N3CCCCC3)n2)cc1,80,85,64,99,84
Cc1cc(C(=O)N/N=C/c2cc(Br)cc(Br)c2OC(=O)c2ccccc2)n[nH]1,8,5.1*,/,/,/
N#CC1=C(N)NC(SCc2ccc(F)cc2)=C(C#N)C12CCCCC2,18,19,36,10*,54
Cc1ccc(-c2cc(-c3ccccc3O)nc(N/N=C/c3cccnc3)n2)cc1,2.9*,4.0*,/,/,/
Cc1nc2nc(C)c(CCC(=O)NCc3ccc4c(c3)OCO4)c(C)n2n1,98,107,96,26*,99
CCn1c(=N)n(CC(=O)C23CC4CC(CC(C4)C2)C3)c2ccccc21,65,60,3.4*,29*,110
COc1coc(C(O)CN)cc1=O (configuration not stated),100,96,/,/,/
COc1ccc(-c2cc(-c3cccs3)c(C#N)c(SCC(=O)NCc3ccccc3)n2)cc1,42,43,66,35*,94
CN1CCN(c2ccc(S(=O)(=O)N3CCCCC3)cc2NC(=O)c2ccc(F)cc2F)CC1,70,69,/,/,/
SMILES,PTEN del growth,HCT116 bCat-KO,HUVEC inhibit,H69AR growth 86K,Fibroblast inh
CC1CC1C(=O)OCC(=O)NCc1ccccc1Cl (configuration not stated),101,98,82,29*,94
CCOC(=O)c1sc2nc(SCC#N)n(CC3CCCO3)c(=O)c2c1C (configuration not stated),11,6.0*,133,87,99
CN1C(=O)C(O)(CC(=O)c2ccccn2)c2cc(Br)ccc21 (configuration not stated),34,42,59,29*,85
COC(=O)COc1ccc(S(=O)(=O)NCCC2=CCCCC2)cc1Cl,92,103,10*,99,74
CCSc1nnc(NC(=O)C(C)Sc2nc3ccccc3[nH]2)s1 (configuration not stated),93,96,/,/,/
CC1CCCCN1S(=O)(=O)c1ccc(C(=O)Nc2nnc(-c3ccccc3Cl)o2)cc1 (configuration not stated),17,23,3.7*,52,64
CCCCc1nc2ccccc2c(=O)n1NC(=O)c1c(O)c2cccc3c2n(c1=O)CCC3,/,/,94,109,93
Cc1ccc(-c2nc3ccccc3c(C(=O)NCc3cccs3)c2C)cc1,66,79,/,/,/
Cc1ccccc1Cn1cc(NC(=O)c2nn(C)cc2Cl)cn1,91,92,/,/,/
CC(OC(=O)c1snc(C(=O)NC2CCCCC2)c1N)C(=O)NC1CCCCC1 (configuration not stated),82,88,78,23*,71
CCCNS(=O)(=O)c1ccc(OCC(=O)NCc2ccc3c(c2)OCO3)cc1,113,101,89,90,102
COc1ccc(Nc2ncc(C(=O)N3CCN(Cc4ccccc4)CC3)c3ccccc23)cc1,3.4*,3.9*,52,62,78
CC1(C)Cc2c(C#N)c(SCCOc3ccccc3)nc(N3CCOCC3)c2CO1,62,64,61,32*,85
COc1ccc2c(c1)-c1c(sn(-c3ccc(OC)c(OC)c3)c1=S)C(C)(C)N2,54,52,/,/,/
COc1ccc(CCN2C(=O)c3cccc4c(C(=O)N5CCCCC5)ccc(c34)C2=O)cc1OC,70,77,/,/,/
CCOc1ccccc1Nc1nc(-c2sc(NC(=O)c3ccccc3)nc2C)cs1,74,86,/,/,/
CCCCn1c(N)c(C(=S)NC(=O)CC(C)(C)C)c(=O)n(C)c1=O,102,85,/,/,/
Cn1c(SCC(=O)Nc2ccc(N3CCOCC3)cc2)nnc1-c1ccccc1,119,107,15*,86,105
O=C(Nc1ccccc1)Nc1ccc(C(=O)N2CCOCC2)cc1,70,85,80,78,101
Cc1ccc(OCC(=O)N2CCC(N3CCCCCC3)CC2)cc1,100,88,97,100,106
COc1cccc(-c2nn(-c3ccccc3)cc2C(=O)n2nnc3ccccc32)c1,7,15,68,19*,99
O=C(Nc1cccc(F)c1)NC1CC2CCCC(C1)N2C1CC1 (configuration not stated),108,101,91,93,96
CCOC(=O)CSc1cccc2cccnc12,2.7*,6.0*,66,0.3*,46*
COc1cc(NC(=O)c2ccc(C)cc2)c(OC)cc1NC(=O)CN1CCCCC1,85,80,86,61,96
O=C(/C=C/c1c(Cl)cccc1Cl)n1cccn1,99,99,90,26*,93
Cc1cc(Nc2ccccc2)n(-c2nc3ccccc3[nH]2)n1,13,22,45,37*,67
CCOC(=O)NC1(Nc2ccc(Cl)cn2)Oc2ccccc2O1,87,88,79,28*,96
